Experimental data of several laboratories.
Each line is one published result; the experiments were not run side by side.
CDK5: Cyclin-dependent kinase 5 (CDK5, Homo sapiens, UniProt Q00535)
CDK5 with p35: Cyclin-dependent kinase 5, with p35 (CDK5, Homo sapiens, UniProt Q00535)

SMILES	target	effect on	mode	method	concentration	measurement	value
Cc1nn(C)cc1-c1nc2c(N3CCN(Cc4ccc(Cl)cc4)CC3)c(Cl)cnc2[nH]1	CDK5	binding		competition with immobilised ligand	1 µM	remaining binding	76%
N#CC1(c2ccccn2)CCN(Cc2cc(C(=O)O)c(=O)n3ccccc23)CC1	CDK5	cell-free assay		competition with immobilised ligand	1 µM	remaining binding	100%
COc1ncccc1-c1cnn2ccc(N3CCN(C(=O)OC(C)C)CC3)nc12	CDK5	binding		competition with immobilised ligand	1 µM	remaining binding	100%
CC(C)(C)c1cc(C=C(C#N)C#N)cc(Br)c1O	CDK5 with p35	enzyme activity	inhibitor		0.5 µM	remaining activity	102%
Cn1cc(-c2cccc(N3CCc4c(sc5c4CC(C)(C)C5)C3=O)c2CO)cc(Nc2ccncn2)c1=O	CDK5 with p35	enzyme activity	inhibitor		1 µM	inhibition	3%
Cn1cncc1[C@](O)(COc1ccc(C#N)cc1-c1ccc(OC(F)(F)F)cc1)c1ccc(C#N)cc1	CDK5	cell-free assay		competition with immobilised ligand	1 µM	remaining binding	92%
Nc1ncc(-c2nc(N3CCOCC3)nc(N3CCOCC3)n2)c(C(F)F)n1	CDK5	binding		competition with immobilised ligand	10 µM	remaining binding	100%
Cn1cc(-c2cc(F)cc(N3CCn4c(cc5c4CCCC5)C3=O)c2CO)cc(Nc2ccc(N3CCN(C4COC4)CC3)cn2)c1=O	Cyclin-dependent kinase 5, with p25 (CDK5, Homo sapiens, UniProt Q00535)	enzyme activity	inhibitor		0.1 µM	inhibition	9%
